Laboratory results reported in article PMC6540510 (Pulmonary Circulation, 2019).
Read-outs that look alike come from different tables or passages of the source.

Tests used:
[1] = sildenafil 100 mg single dose with ritonavir 500 mg twice daily; cited from earlier work
[2] = type: in vivo; settings: human, plasma, 0.5 mg; for Tmax: adults with HIV
Outline: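 Adults with HIV on stable fixed-dose background ART for ≥6 weeks received a single oral 0.5 mg dose in the morning after a ≥10 h fast, then a further 4-h fast. Plasma was sampled at baseline and 0.5–48 h. Analysis was by HPLC-MS/MS with internal standards (LLOQ 2 µg/L). Cmax was derived non-compartmentally and summarised as geometric mean with %CV.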

[3] = co-administration of ketoconazole, single 0.5 mg riociguat, 16 healthy volunteers; cited from earlier work
[4] = type: in vivo, human; settings: single 0.5 mg dose
Outline: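 Single oral 0.5 mg dose was given fasted on top of stable background ART, with plasma sampled to 48 h and assayed by HPLC-MS/MS. AUC(0–∞) was derived non-compartmentally. ANOVA on log-transformed AUC gave LS-mean ratios versus historical healthy-volunteer data (n = 80; fed and fasted states), re-transformed, with 90% CIs.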

[5] = cited from earlier work
Safety and tolerability = type: in vivo, human
Outline: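 HIV-infected adults (n = 41 treated) on stable background ART received a single fasted oral 0.5 mg dose. Treatment-emergent adverse events, vital signs, ECG and laboratory parameters were recorded. Supine and/or sitting blood pressure was measured regularly, generally at the blood-sampling times (0.5–48 h post-dose).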

[6] = tadalafil 20 mg with ritonavir 200 mg twice daily; cited from earlier work
[7] = co-administered with lopinavir and ritonavir, healthy individuals; cited from earlier work
[8] = cited from earlier work; remark: listed apart in the source
[9] = single 0.5 mg dose, adults with HIV
[10] = single 0.5 mg dose, adults with HIV, all background regimens, total n = 41
[11] = single 0.5 mg dose, adults with HIV, background abacavir/dolutegravir/lamivudine (TRIUMEQ), n = 8
[12] = single 0.5 mg dose, adults with HIV, background efavirenz/emtricitabine/tenofovir disoproxil (ATRIPLA), n = 8
[13] = single 0.5 mg dose, adults with HIV, background elvitegravir/cobicistat/emtricitabine/tenofovir disoproxil (STRIBILD), n = 8
[14] = single 0.5 mg dose, adults with HIV, background emtricitabine/rilpivirine/tenofovir disoproxil (COMPLERA), n = 8
[15] = single 0.5 mg dose, adults with HIV, background ritonavir-boosted triple regimen, n = 9

For CCCc1nn(C)c2c(=O)[nH]c(-c3cc(S(=O)(=O)N4CCN(C)CC4)ccc3OCC)nc12 [sildenafil], which “increase in plasma AUC” value [1] is on record?
Its value is 11 fold.

Which Cmax ([2]; oral) does the source give for COC(=O)N(C)c1c(N)nc(-c2nn(Cc3ccccc3F)c3ncccc23)nc1N [riociguat] here?
Its Cmax is 14.2 to 20.4 ng/mL.

And the Tmax ([2]; oral, median tmax, range across the five background antiretroviral groups, single 0.5 mg dose)?
The Tmax was 1 to 1.27 h.

And the Tmax ([2]; po, tmax, single 0.5 mg oral dose, background abacavir/dolutegravir/lamivudine (TRIUMEQ), median (range), n = 8)?
Its Tmax is 1.27 h.

And the Tmax ([2]; po, tmax, single 0.5 mg oral dose, background efavirenz/emtricitabine/tenofovir disoproxil (ATRIPLA), median (range), n = 8)?
The Tmax was 1 h.

What about the Tmax ([2]; po, tmax, single 0.5 mg oral dose, background elvitegravir/cobicistat/emtricitabine/tenofovir disoproxil (STRIBILD), median (range), n = 8) of the same compound?
The Tmax was 1.03 h.

And the Tmax ([2]; po, tmax, single 0.5 mg oral dose, background emtricitabine/rilpivirine/tenofovir disoproxil (COMPLERA), median (range), n = 8)?
The Tmax was 1.03 h.

What about the Tmax ([2]; po, tmax, single 0.5 mg oral dose, background ritonavir-boosted triple regimen, median (range), n = 8) of the same compound?
The Tmax was 1.03 h.

And the “increase in mean AUC0-∞ compared with controls” value [3]?
Its value is 2.5 fold.

What about the “riociguat exposure (AUC) compared with historical healthy volunteers” value ([4]; administered with abacavir/dolutegravir/lamivudine) of the same compound?
The value was “increased by approximately threefold”.

And the “riociguat exposure (AUC) compared with historical healthy volunteers” value ([4]; administered with ritonavir-boosted triple regimen)?
Its value is “slightly increased”.

What about the “riociguat exposure (AUC) compared with historical healthy volunteers” value ([4]; co-administered with efavirenz/emtricitabine/tenofovir disoproxil) of the same compound?
The value was “similar”.

What about the “riociguat exposure (AUC) compared with historical healthy volunteers” value ([4]; co-administered with efavirenz/emtricitabine/tenofovir disoproxil, listed as Riociguat) of the same compound?
The value was “no apparent change”.

And the bioavailability [5]?
Its bioavailability is greater than 90%.

What about the “fraction of the dose eliminated by oxidative biotransformation” value [5] of the same compound?
The value was 27–71%.

And the mean half-life ([5]; healthy individuals)?
The mean half-life was “approximately 7 h”.

And the mean half-life ([5]; patients with PAH)?
Its mean half-life is “approximately 12 h”.

What about the “AEs considered related to riociguat” value (Safety and tolerability; headache and stomach cramps, all resolved by study end) of the same compound?
The value was “Four AEs were considered related to riociguat in three participants”.

What about the “AEs related to decreased blood pressure or hypotension” value (Safety and tolerability; [9]) of the same compound?
The value was “No AEs related to decreased blood pressure or hypotension were reported”.

What about the “changes in vital signs, electrocardiogram, or laboratory parameters” value (Safety and tolerability; [9]) of the same compound?
Its value is “No clinically significant changes”.

What about the “intensity of AEs” value (Safety and tolerability; [9]) of the same compound?
The value was “mild or moderate”.

And the tolerability (Safety and tolerability; single 0.5 mg dose, adults with HIV on stable background ART)?
Its tolerability is “well tolerated”.

And the “serious AEs, AEs leading to discontinuation, or deaths” value (Safety and tolerability; single 0.5 mg dose, adults with HIV, n = 41)?
The value was “no serious AEs, AEs leading to discontinuation, or deaths”.

And the participants with headache (Safety and tolerability; single 0.5 mg dose, adults with HIV, n = 41 (four participants))?
The participants with headache was 10%.

What about the “participants with a treatment-emergent AE” value (Safety and tolerability; single 0.5 mg dose, adults with HIV, n = 41 (ten participants)) of the same compound?
The value was 24%.

And the participants with fatigue (Safety and tolerability; single 0.5 mg dose, adults with HIV, n = 41 (two participants))?
Its participants with fatigue is 5%.

What about the “Any AE” value (Safety and tolerability; [10]) of the same compound?
Its value is 10 (24) n (%).

And the Diarrhea (Safety and tolerability; [10])?
The Diarrhea was 1 (2) n (%).

And the Dizziness (Safety and tolerability; [10])?
The Dizziness was 1 (2) n (%).

What about the Fatigue (Safety and tolerability; [10]) of the same compound?
The Fatigue was 2 (5) n (%).

And the Headache (Safety and tolerability; [10])?
Its Headache is 4 (10) n (%).

And the Lip swelling (Safety and tolerability; [10])?
Its Lip swelling is 1 (2) n (%).

What about the Oral paresthesia (Safety and tolerability; [10]) of the same compound?
The Oral paresthesia was 1 (2) n (%).

And the Oropharyngeal pain (Safety and tolerability; [10])?
The Oropharyngeal pain was 1 (2) n (%).

And the Pain (Safety and tolerability; [10])?
The Pain was 1 (2) n (%).

And the Pyrexia (Safety and tolerability; [10])?
Its Pyrexia is 1 (2) n (%).

And the Upper abdominal pain (Safety and tolerability; [10])?
Its Upper abdominal pain is 1 (2) n (%).

What about the Urethritis (Safety and tolerability; [10]) of the same compound?
Its Urethritis is 1 (2) n (%).

And the “Any AE” value (Safety and tolerability; [11])?
The value was 2 (25) n (%).

And the Diarrhea (Safety and tolerability; [11])?
The Diarrhea was 0 n (%).

And the Dizziness (Safety and tolerability; [11])?
The Dizziness was 0 n (%).

What about the Fatigue (Safety and tolerability; [11]) of the same compound?
Its Fatigue is 1 (13) n (%).

And the Headache (Safety and tolerability; [11])?
The Headache was 1 (13) n (%).

What about the Lip swelling (Safety and tolerability; [11]) of the same compound?
The Lip swelling was 0 n (%).

What about the Oral paresthesia (Safety and tolerability; [11]) of the same compound?
Its Oral paresthesia is 0 n (%).

What about the Oropharyngeal pain (Safety and tolerability; [11]) of the same compound?
Its Oropharyngeal pain is 0 n (%).

And the Pain (Safety and tolerability; [11])?
The Pain was 0 n (%).

And the Pyrexia (Safety and tolerability; [11])?
The Pyrexia was 1 (13) n (%).

And the Upper abdominal pain (Safety and tolerability; [11])?
The Upper abdominal pain was 0 n (%).

What about the Urethritis (Safety and tolerability; [11]) of the same compound?
Its Urethritis is 0 n (%).

And the “Any AE” value (Safety and tolerability; [12])?
The value was 1 (13) n (%).

And the Diarrhea (Safety and tolerability; [12])?
The Diarrhea was 0 n (%).

And the Dizziness (Safety and tolerability; [12])?
The Dizziness was 0 n (%).

And the Fatigue (Safety and tolerability; [12])?
The Fatigue was 0 n (%).

What about the Headache (Safety and tolerability; [12]) of the same compound?
The Headache was 0 n (%).

And the Lip swelling (Safety and tolerability; [12])?
The Lip swelling was 0 n (%).

And the Oral paresthesia (Safety and tolerability; [12])?
Its Oral paresthesia is 1 (13) n (%).

And the Oropharyngeal pain (Safety and tolerability; [12])?
The Oropharyngeal pain was 0 n (%).

What about the Pain (Safety and tolerability; [12]) of the same compound?
The Pain was 0 n (%).

What about the Pyrexia (Safety and tolerability; [12]) of the same compound?
Its Pyrexia is 0 n (%).

What about the Upper abdominal pain (Safety and tolerability; [12]) of the same compound?
The Upper abdominal pain was 0 n (%).

What about the Urethritis (Safety and tolerability; [12]) of the same compound?
Its Urethritis is 0 n (%).

And the “Any AE” value (Safety and tolerability; [13])?
The value was 2 (25) n (%).

What about the Diarrhea (Safety and tolerability; [13]) of the same compound?
Its Diarrhea is 0 n (%).

And the Dizziness (Safety and tolerability; [13])?
Its Dizziness is 1 (13) n (%).

What about the Fatigue (Safety and tolerability; [13]) of the same compound?
The Fatigue was 1 (13) n (%).

What about the Headache (Safety and tolerability; [13]) of the same compound?
Its Headache is 0 n (%).

And the Lip swelling (Safety and tolerability; [13])?
Its Lip swelling is 1 (13) n (%).

What about the Oral paresthesia (Safety and tolerability; [13]) of the same compound?
The Oral paresthesia was 0 n (%).

And the Oropharyngeal pain (Safety and tolerability; [13])?
Its Oropharyngeal pain is 0 n (%).

And the Pain (Safety and tolerability; [13])?
Its Pain is 0 n (%).

And the Pyrexia (Safety and tolerability; [13])?
Its Pyrexia is 0 n (%).

What about the Upper abdominal pain (Safety and tolerability; [13]) of the same compound?
The Upper abdominal pain was 0 n (%).

And the Urethritis (Safety and tolerability; [13])?
Its Urethritis is 0 n (%).

What about the “Any AE” value (Safety and tolerability; [14]) of the same compound?
The value was 3 (38) n (%).

What about the Diarrhea (Safety and tolerability; [14]) of the same compound?
The Diarrhea was 0 n (%).

What about the Dizziness (Safety and tolerability; [14]) of the same compound?
The Dizziness was 0 n (%).

And the Fatigue (Safety and tolerability; [14])?
Its Fatigue is 0 n (%).

And the Headache (Safety and tolerability; [14])?
Its Headache is 1 (13) n (%).

What about the Lip swelling (Safety and tolerability; [14]) of the same compound?
The Lip swelling was 0 n (%).

And the Oral paresthesia (Safety and tolerability; [14])?
The Oral paresthesia was 0 n (%).

And the Oropharyngeal pain (Safety and tolerability; [14])?
The Oropharyngeal pain was 1 (13) n (%).

And the Pain (Safety and tolerability; [14])?
Its Pain is 1 (13) n (%).

And the Pyrexia (Safety and tolerability; [14])?
Its Pyrexia is 0 n (%).

What about the Upper abdominal pain (Safety and tolerability; [14]) of the same compound?
Its Upper abdominal pain is 0 n (%).

What about the Urethritis (Safety and tolerability; [14]) of the same compound?
Its Urethritis is 1 (13) n (%).

What about the “Any AE” value (Safety and tolerability; [15]) of the same compound?
Its value is 2 (22) n (%).

What about the Diarrhea (Safety and tolerability; [15]) of the same compound?
Its Diarrhea is 1 (11) n (%).

And the Dizziness (Safety and tolerability; [15])?
The Dizziness was 0 n (%).

What about the Fatigue (Safety and tolerability; [15]) of the same compound?
Its Fatigue is 0 n (%).

And the Headache (Safety and tolerability; [15])?
Its Headache is 2 (22) n (%).

And the Lip swelling (Safety and tolerability; [15])?
Its Lip swelling is 0 n (%).

And the Oral paresthesia (Safety and tolerability; [15])?
Its Oral paresthesia is 0 n (%).

And the Oropharyngeal pain (Safety and tolerability; [15])?
The Oropharyngeal pain was 0 n (%).

What about the Pain (Safety and tolerability; [15]) of the same compound?
Its Pain is 0 n (%).

What about the Pyrexia (Safety and tolerability; [15]) of the same compound?
The Pyrexia was 0 n (%).

What about the Upper abdominal pain (Safety and tolerability; [15]) of the same compound?
The Upper abdominal pain was 1 (11) n (%).

What about the Urethritis (Safety and tolerability; [15]) of the same compound?
The Urethritis was 0 n (%).

For CN1CC(=O)N2[C@H](c3ccc4c(c3)OCO4)c3[nH]c4ccccc4c3C[C@@H]2C1=O [tadalafil], which “change in Cmax” value [6] is on record?
Its value is “no change”.

What about the “increase in single-dose exposure” value [6] of the same compound?
Its value is 124%.

Which “plasma concentrations on co-administration” value [7] does the source give for COc1ccccc1Oc1c(NS(=O)(=O)c2ccc(C(C)(C)C)cc2)nc(-c2ncccn2)nc1OCCO [bosentan] here?
The value was “increased plasma concentrations”.

For COC(=O)Nc1c(N)nc(-c2nn(Cc3ccccc3F)c3ncccc23)nc1N [M1], which “biologic activity relative to riociguat” value [8] is on record?
Its value is “one-tenth to one-third”.
